Screens from PubChem.
T cruzi inh: blocks replication of Trypanosoma cruzi | T. cruzi beta-gal in NIH3T3, luminescence, 90 h | inhibition, % (concentration not given with the values) | 1.4% of 300,000 active;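 active = mean inhibition across valid replicates above about 55%, limit read from the data; inconclusive = mean below that limit but half or more replicates reach it; inactive = mean below it, under half of replicates reach it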;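 note: signal also drops with host cell toxicity which is not excluded here; 0% = plate median of DMSO wells and 100% = zero luminescence signal; higher percent means less beta-gal luminescence so fewer parasites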
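Assay system: NIH/3T3 host cells with β-galactosidase reporter T. cruzi; input: 5,000 host fibroblasts per well; compound: single 50 nL compound addition per well in DMSO; timing: ≥90 h infection period, 3 h prior cell attachment; measured by: GalScreen β-gal luminescence, detergent lysis, 60 min; evaluation: percent inhibition of parasite-derived β-gal signal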
MPTP block: permeability transition pore inhibition. inhibition, % at 10 µM. AID 602449. 1.4% of 360,000 active. isolated mouse mitochondria, Ca2+ swelling absorbance, 30 min;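 active = inhibition of 50% or more, scaled per plate between neutral and stimulator controls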;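 note: 0% = DMSO wells given calcium and 100% = 1 mM EGTA wells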
L major viab: inhibitors of Leishmania major promastigote growth; Leishmania major promastigotes, resazurin fluorescence viability; inhibition, % at 10 µM; 9% of 200,000 active; in the data active = inhibition above about 50%;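 note: promastigotes grown with compound for 44 hours at 28 °C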
Redox H2O2 prof: compounds producing H2O2 with reducing agent – biochemical, NIH compound library profiling, artefact control for MLSCN library redox annotation, primary screen | DTT-dependent redox cycling H2O2, phenol red/HRP absorbance; 100% = 100 µM peroxide control, 0% = buffer | activation, % at 10 µM | 0.03% of 200,000 active;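 active = activation of at least 50% relative to the plate's high and low controls in the primary single-dose screen; inactive = activation below 50%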;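 note: compound incubated with DTT at 0.8 mM final as the reducing agent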
Lipid droplet: modulators of hepatic lipid droplet formation; 0.4% of 240,000 active; AML12 mouse hepatocytes, oleate lipid droplets, BODIPY imaging; inhibition, % at 6.5 µM;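 active = lipid droplet intensity inhibited by at least 50%, with more than 500 cells counted; inconclusive = wells with under 300 cells, treated as cytotoxic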
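Material – mouse AML12 hepatocyte cell line, fixed after treatment · Compound dosing – one dose, 6.5 µM compound · Times – compound with oleate, overnight · Measured by – Image-based BODIPY and DAPI two-channel analysis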
An asterisk follows results filed as active; ? = inconclusive; . = no result given. This excerpt belongs to a sample that is enriched for hits.

SMILES | T cruzi inh | MPTP block | L major viab | Redox H2O2 prof | Lipid droplet
CN1CCN(CCCNC(=O)c2ccc(CSCc3cccc(Cl)c3)o2)CC1 | 23 | . | 99* | 0 | .
Cc1ccc(C(=O)Nc2ncccc2O)cc1S(=O)(=O)N1CCCCC1 | -3 | 0 | . | . | .
COc1ccc(N2CCN(C(=O)C3CCN(C(=O)c4cccc(Cl)c4)CC3)CC2)cc1 | 2 | -1 | . | . | -7
Cc1nn(-c2ccccc2)c(Cl)c1/C=N/Nc1nc2ccccc2n1C | 55* | 3 | 52* | 0 | 22
CC1CCN(CC(O)COC2CC(C)CCC2C(C)C)CC1 (centres undefined) | 20 | 0 | 90* | 0 | 10
O=C(NCc1ccco1)c1ccc(COc2ccc(Cl)cc2)cc1 | -16 | 2 | 50* | 0 | -12
Cn1nc(C(F)(F)F)c(C#N)c1N1CCN(c2ccccc2F)CC1 | 15 | 3 | 3 | 0 | 6
Cc1cccc2cc(CN(Cc3cccnc3)C(=O)c3ccccc3F)c(Cl)nc12 | 61* | -1 | 97* | 2 | -9
C=CCn1c(=O)c2c3c(sc2n2c(Nc4ccccc4)nnc12)CCCC3 | 36 | -1 | 52* | 1 | -2
CCN1CCCC1CNCc1cccc(OC)c1OCc1ccccc1F (centres undefined) | 12 | 0 | 100* | 1 | 11
CC1C(C)C(O)(c2ccccc2)CCN1C (centres undefined) | 7 | -1 | 69* | 3 | 13
C=CCn1c(NC(C)c2cc(Cl)ccc2O)nc2ccccc21 (centres undefined) | 38 | 0 | 96* | 0 | .
NNC(=O)c1sccc1OCc1ccc(F)cc1 | 20 | -1 | -2 | 0 | -19
COc1ccc([C@@H]2CC=C(C(=O)O)[C@H](c3ccccc3F)N2S(=O)(=O)c2ccccc2C)cc1 | . | -2 | . | . | .
Cc1ccnc(NC(=O)C(Cc2ccccc2)NC(=O)c2ccccc2)c1 (centres undefined) | . | -1 | . | . | .
CCCCN1CCc2c1nc1ccc(Br)cc1c2N | 25 | 8 | 101* | 1 | -3
COc1ccc(-n2cnnc2SCC(=O)NC2CCCc3ccccc32)cc1 (centres undefined) | -12 | 0 | 69* | 8 | -2
CC(C)CC(NS(=O)(=O)c1ccc2c(c1)oc(=O)n2C)C(=O)N1CC=C(c2ccccc2)CC1 (centres undefined) | . | -3 | 86* | -1 | .
O=C(c1ccc(Cl)cc1)N1C2C=CC(C2)C1(C(F)(F)F)C(F)(F)F (centres undefined) | 8 | 0 | 64* | 1 | 1
CCOC(=O)Cc1csc(NS(=O)(=O)c2ccc([N+](=O)[O-])cc2)n1 | 0 | 0 | . | . | 6
O=C(CSc1ccc2nnc(CCNS(=O)(=O)c3ccccc3)n2n1)Nc1nc2ccccc2s1 | 1 | -1 | -5 | -1 | -26
CCOC(=O)C1(Cc2cccc(OC)c2)CCN(CC=C(C)C)CC1 | 21 | 9 | 2 | 0 | -14
OC(COc1ccc2cc(Br)ccc2c1)CN1CCOCC1 (centres undefined) | 12 | 42 | 60* | 1 | -4
CCC(=O)N1CCCC1(C)C(=O)Nc1ccc(C)c(C)c1 (centres undefined) | . | -2 | . | . | .
O=c1[nH]c2c(c(=O)[nH]1)OCN(Cc1ccccc1)C2 | . | 0 | . | . | .
SMILES | T cruzi inh | MPTP block | L major viab | Redox H2O2 prof | Lipid droplet
Cc1ccc(S(=O)(=O)N2CCCC2CNC(=O)c2ccc(F)c(F)c2)cc1 (centres undefined) | 4 | 0 | . | . | .
CN1CCN(c2ccc(NS(=O)(=O)c3ccc(Cl)cc3)cn2)CC1 | ? | 0 | 9 | 0 | 3
Cc1cccc(Cn2cc(/C=C/[N+](=O)[O-])c3ccccc32)c1 | 39 | 7 | 77* | 2 | .
CCCOc1ccc(/C=N/NC(=O)CN2CCCCC2)cc1OCC | 1 | 1 | . | . | -2
O=C(NCC1COc2ccccc2O1)c1ccc(NC(=O)C(c2ccccc2)c2ccccc2)cc1 (centres undefined) | 85* | 4 | 92* | 1 | -3
CCCCCCC[C@@H](C/C=C/CCC(=O)O)OC | . | 2 | . | . | .
COc1ccc(C)cc1S(=O)(=O)Nc1cccc(Cl)c1 | 7 | 1 | 99* | 4 | -44
COc1ccccc1/C=N/Nc1cc(N(C)C)nc(N(C)C)n1 | 43 | 8 | 84* | -1 | -12
CCOC(=O)c1cnc(-n2nc(C)cc2C)nc1NCCc1ccccc1 | 55* | 9 | 99* | 0 | .
CCN1CCN(c2cc(C)c3cc(NC(=S)N4CCN(c5ccccc5F)CC4)ccc3n2)CC1 | 27 | 0 | 99* | -3 | 10
CN(c1cccc(NC(=O)CCSc2ccccc2)c1)S(C)(=O)=O | -4 | 0 | -4 | 1 | 15
O=C(N/N=C\c1cc(Br)cs1)C1COc2ccccc2O1 (centres undefined) | -8 | -2 | 53* | 2 | .
COc1cccc(C(=O)NCC2CCN(c3ccc(S(=O)(=O)N4CCOCC4)cc3)CC2)c1 | 6 | 3 | 64* | 2 | .
COC(=O)COc1cc(C)cc2oc(=O)c(CC(=O)OC)c(C)c12 | -6 | -1 | -3 | 0 | -2
O=C1OC(c2ccc(O)cc2)(c2ccccc2O)c2ccccc21 (centres undefined) | . | 2 | . | . | .
CCN1CCN(C(c2nnnn2Cc2ccc3c(c2)OCO3)C(C)C)CC1 (centres undefined) | 42 | -1 | 4 | 1 | 2
COc1ccc2nc(Nc3nc(CSc4nnnn4-c4ccccc4)cc(=O)[nH]3)nc(C)c2c1 | -1 | 4 | 8 | 1 | 18
COc1cccc(CN(Cc2ccco2)S(=O)(=O)c2ccc(S(=O)(=O)NCc3ccccc3)cc2)c1OC | . | 2 | 97* | 0 | -43
CSCCC1NC(=O)N(CC(=O)N2CCc3ccccc3C2)C1=O (centres undefined) | . | 0 | . | . | .
CCN(CC)CCCN(C(=O)c1cccs1)c1nc(-c2ccc(OC)cc2)cs1 | 43 | -4 | 101* | 2 | .
COc1ccc(NC(=O)COC(=O)CCNS(=O)(=O)c2ccccc2)cc1OC | -12 | 1 | 0 | -2 | 8
CCN(CC)S(=O)(=O)c1ccc(N2CCN(C)CC2)c(NC(=O)COc2ccc(F)cc2Cl)c1 | 59* | -2 | . | . | .
CCOC(=O)C1(CCCc2ccccc2)CCN(CC(O)CO)CC1 (centres undefined) | 1 | -2 | 23 | -1 | 28
CCN1CCN(C(CNS(=O)(=O)c2ccc(C)cc2)c2cccnc2)CC1 (centres undefined) | 22 | 1 | . | . | 1
CC1=CC(=C(C#N)c2nc3ccccc3s2)C=C(C)N1c1ccc(F)cc1 | 41 | 1 | 34 | 1 | 18
